ChEMBL document CHEMBL1938355, “Antimycobacterial activities of 5-alkyl (or halo)-3'-substituted pyrimidine nucleoside analogs” (Bioorg Med Chem Lett, 2012)
Values after ≈ are worked out from the molar mass of the structure shown. Active and inactive are the calls of the source. The rule behind the calls is not given here.

Key:
[1] = Cytotoxicity against human HuH7 cells by XTT assay; assay type: cell-based, Huh-7
Mycobacterium avium [2] = assay: Antimycobacterial activity against Mycobacterium avium ATCC 25291 assessed as growth inhibition at 0.5 to 100 ug/ml by microplate alamar blue assay; assay type: functional; conditions: Mycobacterium avium subsp. avium ATCC 25291
In short: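 M. avium ATCC 25291 (ATCC stock) in 7H9GC medium, microplate alamar blue read-out. Compounds dissolved in DMSO at 10 mg/mL (stock), diluted in medium to final 100, 50, 25, 10, 5, 1 and 0.5 µg/mL, each in triplicate. Two independent experiments; mean percent growth inhibition reported, SD within 10% of mean.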

Huh-7 [3] = assay: Cytotoxicity against human HuH7 cells up to 100 ug/ml by XTT assay; assay type: cell-based
Huh-7 [4] = assay: Cytotoxicity against human HuH7 cells up to 100 ug/ml by [3H]thymidine incorporation assay; assay type: cell-based
[5] = test system: Mycobacterium tuberculosis; assay: Antimycobacterial activity against Mycobacterium tuberculosis H37Ra assessed as growth inhibition at 0.5 to 100 ug/ml by microplate alamar blue assay; assay type: functional, organism-based
In short: (§1)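 Strains obtained from ATCC. Tested by microplate alamar blue assay. Compounds made up as 10 mg/mL DMSO stocks, then serially diluted in 7H9GC medium. Final test concentrations were 100, 50, 25, 10, 5, 1 and 0.5, each in triplicate. Experiments were run twice, and mean percent growth inhibition is reported.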

[6] = Cytotoxicity against human HuH7 cells by [3H]thymidine incorporation assay; assay type: cell-based, Huh-7
[7] = test system: Mycobacterium tuberculosis; assay: Antimycobacterial activity against Mycobacterium tuberculosis H37Ra assessed as growth inhibition at 50 ug/ml by microplate alamar blue assay; assay type: functional; conditions: read-out: GI; in short: as §1
Mycobacterium avium [8] = assay: Antimycobacterial activity against Mycobacterium avium ATCC 25291 assessed as growth inhibition at 10 ug/ml by microplate alamar blue assay; assay type: functional, Mycobacterium avium subsp. avium ATCC 25291; conditions: read-out: GI; in short: as §1
[9] = test system: Mycobacterium tuberculosis; assay: Antimycobacterial activity against Mycobacterium tuberculosis H37Ra assessed as growth inhibition at 10 ug/ml by microplate alamar blue assay; assay type: functional; conditions: read-out: GI; in short: as §1
Mycobacterium avium [10] = assay: Antimycobacterial activity against Mycobacterium avium ATCC 25291 assessed as growth inhibition at 50 ug/ml by microplate alamar blue assay; assay type: functional, Mycobacterium avium subsp. avium ATCC 25291; conditions: read-out: GI; in short: as §1
[11] = test system: Mycobacterium tuberculosis; assay: Antimycobacterial activity against Mycobacterium tuberculosis H37Ra assessed as growth inhibition at 15 to 20 ug/ml by microplate alamar blue assay; assay type: functional
[12] = test system: Mycobacterium tuberculosis; assay: Antimycobacterial activity against Mycobacterium tuberculosis H37Ra assessed as growth inhibition at 5 ug/ml by microplate alamar blue assay; assay type: functional; conditions: read-out: GI; in short: as §1
Mycobacterium avium [13] = assay: Antimycobacterial activity against Mycobacterium avium ATCC 25291 assessed as growth inhibition at 100 ug/ml by microplate alamar blue assay; assay type: functional, Mycobacterium avium subsp. avium ATCC 25291; conditions: read-out: GI; in short: as §1
[14] = test system: Mycobacterium tuberculosis; assay: Antimycobacterial activity against Mycobacterium tuberculosis H37Ra by microplate alamar blue assay; assay type: functional
[15] = test system: Mycobacterium tuberculosis; assay: Antimycobacterial activity against Mycobacterium tuberculosis H37Ra assessed as growth inhibition at 100 ug/ml by microplate alamar blue assay; assay type: functional; conditions: read-out: GI; in short: as §1
Mycobacterium avium [16] = assay: Antimycobacterial activity against Mycobacterium avium ATCC 25291 assessed as growth inhibition at 2 ug/ml by microplate alamar blue assay; assay type: functional, Mycobacterium avium subsp. avium ATCC 25291; conditions: read-out: GI
[17] = test system: Mycobacterium tuberculosis; assay: Antimycobacterial activity against Mycobacterium tuberculosis H37Ra assessed as growth inhibition at 0.5 to 1 ug/ml by microplate alamar blue assay; assay type: functional; in short: as §1
Mycobacterium avium [18] = assay: Antimycobacterial activity against Mycobacterium avium ATCC 25291 by microplate alamar blue assay; assay type: functional, Mycobacterium avium subsp. avium ATCC 25291

| SMILES | CC50 [1] | growth inhibition (GI) (Mycobacterium avium [2]) | Activity (Huh-7 [3]) | Activity (Huh-7 [4]) | growth inhibition (GI) [5] | CC50 [6] | further results |
| --- | --- | --- | --- | --- | --- | --- | --- |
| CCc1cn([C@H]2C[C@H](I)[C@@H](CO)O2)c(=O)[nH]c1=O | > 100 µg/mL | inactive | Non-toxic | Non-toxic | inactive | > 100 µg/mL |  |
| CCc1cn([C@H]2CC[C@@H](CO)O2)c(=O)[nH]c1=O | > 100 µg/mL | inactive | Non-toxic | Non-toxic | inactive | > 100 µg/mL |  |
| Cc1cn([C@H]2C[C@H](N)[C@@H](CO)O2)c(=O)[nH]c1=O [3-AMINO- 3-DEOXYTHYMIDINE] | > 100 µg/mL | inactive | Non-toxic | Non-toxic | inactive | > 100 µg/mL |  |
| [N-]=[N+]=N[C@H]1C[C@H](n2cc(F)c(=O)[nH]c2=O)O[C@@H]1CO | > 100 µg/mL | inactive | Non-toxic | Non-toxic | inactive | > 100 µg/mL |  |
| N[C@@H]1CONC1=O [CYCLOSERINE] |  |  |  |  |  |  | inhibition of growth at 50 µg/mL [7]: 100%; inhibition of growth at 10 µg/mL (Mycobacterium avium [8]): 15%; inhibition of growth at 10 µg/mL [9]: 60%; inhibition of growth at 50 µg/mL (Mycobacterium avium [10]): 100%; growth inhibition (GI) [11]: 80%; inhibition of growth at 5 µg/mL [12]: 50%; inhibition of growth at 100 µg/mL (Mycobacterium avium [13]): 100%; MIC50 [14]: 5 µg/mL (≈ 49 µM) |
| O=c1[nH]c(=O)n([C@H]2C[C@H](F)[C@@H](CO)O2)cc1C(F)(F)F | > 100 µg/mL |  | Non-toxic | Non-toxic | inactive | > 100 µg/mL | inhibition of growth at 100 µg/mL (Mycobacterium avium [13]): 25% |
| [N-]=[N+]=N[C@H]1C[C@H](n2cc(Br)c(=O)[nH]c2=O)O[C@@H]1CO | > 100 µg/mL | inactive | Non-toxic | Non-toxic |  | > 100 µg/mL | inhibition of growth at 100 µg/mL [15]: 30% |
| CCc1cn([C@H]2C[C@@H](O)[C@@H](CO)O2)c(=O)[nH]c1=O | > 100 µg/mL | inactive | Non-toxic | Non-toxic | inactive | > 100 µg/mL |  |
| CCc1cn([C@H]2C[C@H](F)[C@@H](CO)O2)c(=O)[nH]c1=O | > 100 µg/mL | inactive | Non-toxic | Non-toxic | inactive | > 100 µg/mL |  |
| CC[C@H]1OC(=O)[C@H](C)[C@@H](O[C@H]2C[C@@](C)(OC)[C@@H](O)[C@H](C)O2)[C@H](C)[C@@H](O[C@@H]2O[C@H](C)C[C@H](N(C)C)[C@H]2O)[C@](C)(OC)C[C@@H](C)C(=O)[C@H](C)[C@@H](O)[C@]1(C)O [CLARITHROMYCIN] |  |  |  |  |  |  | inhibition of growth at 2 µg/mL (Mycobacterium avium [16]): 100% |
| CO[C@H]1/C=C/O[C@@]2(C)Oc3c(C)c(O)c4c(O)c(c(/C=N/N5CCN(C)CC5)c(O)c4c3C2=O)NC(=O)/C(C)=C\C=C\[C@H](C)[C@H](O)[C@@H](C)[C@@H](O)[C@@H](C)[C@H](OC(C)=O)[C@@H]1C [RIFAMPIN] |  |  |  |  |  |  | growth inhibition (GI) [17]: 100%; inhibition of growth at 2 µg/mL (Mycobacterium avium [16]): 90% |
| [N-]=[N+]=N[C@H]1C[C@H](n2cc(Cl)c(=O)[nH]c2=O)O[C@@H]1CO | > 100 µg/mL | inactive | Non-toxic | Non-toxic |  | > 100 µg/mL | inhibition of growth at 100 µg/mL [15]: 50% |
| CCc1cn([C@H]2C[C@H](N=[N+]=[N-])[C@@H](CO)O2)c(=O)[nH]c1=O | > 100 µg/mL |  | Non-toxic | Non-toxic |  | > 100 µg/mL | inhibition of growth at 50 µg/mL [7]: 60%; inhibition of growth at 10 µg/mL (Mycobacterium avium [8]): 50%; inhibition of growth at 10 µg/mL [9]: 50%; inhibition of growth at 50 µg/mL (Mycobacterium avium [10]): 60%; inhibition of growth at 100 µg/mL (Mycobacterium avium [13]): 100%; MIC50 [14]: 10 µg/mL (≈ 35.6 µM); MIC50 (Mycobacterium avium [18]): 10 µg/mL (≈ 35.6 µM); inhibition of growth at 100 µg/mL [15]: 60% |
